The values that follow come from publication PMC3234294 (Analytical chemistry, 2011).

The nature of data set [1]: QCM binding of antibodies to bare Au sensor surface. The following applies: 1 μl of 1 μg/μl MAb spiked into 1 ml PBS.
Data set [2] can be described thus: QCM binding of antibodies to MUA sensor surface. The following applies: 1 μl of 1 μg/μl MAb spiked into 1 ml PBS. In outline:
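Au QCM electrodes, bare or modified by overnight SAM formation at 4 °C (MUA or peptide monolayers), rinsed with water and placed in 1 ml PBS. Therapeutic monoclonal antibodies (1 μg/μl stock) were spiked sequentially, 1 μl each, into the cuvette. Frequency change was recorded against time with a network/impedance analyzer.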

The test system of data set [3] is Avastin. Description: QCM nonspecific binding of immobilized peptides to Avastin. The essentials: (§1)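 A CH-19 peptide monolayer was self-assembled on an Au QCM electrode overnight at 4 °C, rinsed, and held in PBS. The non-target therapeutic antibodies were spiked in sequentially into the same cuvette, each as 1 μl into 999 μl PBS (final 1 μg/ml). Label-free frequency shift (ΔF) was followed in real time with a network/impedance analyzer.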

Data set [4] can be described thus: CV of CH-19 modified Au electrode before and after Herceptin. Type of data set: physicochemical. The following applies: upon surface deposition of CH-19 and Herceptin; 0.1 M NaClO4, 50 mV/s.
The subject of data set [5] is Rituxan. Description: QCM nonspecific binding of immobilized peptides to Rituxan. The essentials:
as §1

Data set [6] deals with Herceptin. Briefly: QCM binding of immobilized HER2 mimotope-derived peptides to Herceptin. The arrangement: species or system humanized.
Data set [7] relates to Cetuximab. Description: QCM nonspecific binding of immobilized CH-19 to Cetuximab. The following applies: CH-19 modified Au QCM electrode, PBS, final 1 μg/ml. In outline: as §1
In data set [8] the test system is Herceptin. Briefly: CH-19 piezoimmunosensor analytical performance for Herceptin detection. On the set-up: species or system humanized.
Data set [9] is described as follows: EIS of CH-19 modified Au electrode before and after Herceptin. Type of data set: physicochemical. Conditions: bare Au to CH-19 to binding with Herceptin; 0.01 Hz-100 kHz, 5 mV.
For data set [10], the system named is Herceptin. Conditions: previously reported; ref 16 (Jiang et al.); cited from earlier work.
Where [11] appears, read: CH-19 modified Au QCM electrode, PBS, final 1 μg/ml.
Where [12] appears, read: QCM, CV and EIS summarized, all four peptide designs.

For Avastin: therapeutic MAb, control drug, in [1], the “Binding to bare Au sensor surface, in words” value is “negligible”. Further, the “Binding to MUA sensor surface, in words” value in data set [2] was “appreciable”.

Take CGSGSGSQLGPYELWELSH [CH-19]: the “frequency shift (ΔF) with Avastin” value in data set [3] (setting [11]) is recorded as ~ 0 Hz. For the same substance, in data set [3] (setting [12]), the “Nonspecific binding activity with Avastin among peptide designs” value is reported as “lowest nonspecific binding activity”. For the same substance, the “redox peaks of Fe(CN)6 probe” value in data set [4] is on record as “gradually disappeared”. Moreover, the “frequency shift (ΔF) with Rituxan” value in data set [5] (setting [11]) is ~ 0 Hz. Also, the “Nonspecific binding activity with Rituxan among peptide designs” value in [5] (setting [12]) is “lowest nonspecific binding activity”. Also, the “Ka (affinity for Herceptin)” value in [6] (CH-19 modified gold QCM electrode (Figure S3)) was 7.96e+08 M⁻¹. Also, the “Buffering effects on Herceptin/CH-19 interaction” value in data set [6] (Herceptin lowered 10 fold to 0.1 μg/ml, H2O, PBS or HBS-EP) is listed as “similar”. The “Overall binding capacity with Herceptin among peptide designs” value in data set [6] (setting [12]) is listed as “highest binding capacity with Herceptin”. Moreover, the “Herceptin bound to the CH-19 modified gold QCM electrode (mass)” value in data set [6] (estimated by Sauerbrey's equation, ΔF of 1 Hz about 1 ng, PBS, 1 μg/ml Herceptin) was ~ 225 ng. Also, the “frequency change (ΔF) with free Herceptin” value in data set [6] (simple buffer (1 ml HBS-EP), 1 μl Herceptin stock 1 μg/μl, no serum) is on record as ~ 275 Hz. Besides, the “frequency shift (ΔF) with Cetuximab” value in [7] is ~ 0 Hz. Besides, the sensitivity in data set [8] (PBS buffer) came out at 0.52 Hz · ml/ng. Further, in data set [8] (PBS buffer, frequency change vs time), the “time to detection of Herceptin, in words” value is “within minutes”. Also, the detection limit was 10.70 ng/mL in data set [8] (PBS buffer, S/N = 3, N ~ 1.85 Hz); 0.038 nM in data set [8] (in simple buffers and in human serum samples (Table S3)); 0.038 nM in data set [8] (piezoimmunosensor assay, standard curve in HBS-EP buffer). In addition, the “Nyquist plots (electron transfer resistance)” value in [9] is “enlarged step-by-step”.

Take GPYELWELSH: the “specific binding activities to Herceptin, in words” value in data set [10] was “exhibited specific binding activities to Herceptin”.

As for QLGPYELWELSH, in data set [10], the “specific binding activities to Herceptin, in words” value is listed as “exhibited specific binding activities to Herceptin”.

Regarding Rituxan: therapeutic MAb, control drug, the “Binding to bare Au sensor surface, in words” value in data set [1] is on record as “negligible”. Also, the “Binding to MUA sensor surface, in words” value in data set [2] is given as “appreciable”.
